For 30 compounds, Ki and inhibition results are on record in ChEMBL document CHEMBL3596088, “Deepening the Topology of the Translocator Protein Binding Site by Novel N,N-Dialkyl-2-arylindol-3-ylglyoxylamides” (J Med Chem, 2015).

In one experiment the target is Translocator protein (Rattus norvegicus, UniProt P16257). Kind of experiment: Inhibition of [3H]PK11195 binding to TSPO in rat kidney mitochondrial membranes.
Chain of Translocator protein (P16257 whole entry, looked up): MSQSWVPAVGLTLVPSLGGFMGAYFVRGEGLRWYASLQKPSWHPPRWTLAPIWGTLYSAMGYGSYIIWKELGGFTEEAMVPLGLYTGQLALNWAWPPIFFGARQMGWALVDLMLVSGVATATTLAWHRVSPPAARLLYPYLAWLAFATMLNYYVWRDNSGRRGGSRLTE
Settings: not given
The class given is cell membranes.
For `CCCCN(CCCC)C(=O)C(=O)c1c(-c2ccsc2)[nH]c2ccccc12`, affinity was put at a Ki of 2.8 nM.

In turn, `CCCN(CCC)C(=O)C(=O)c1c(-c2ccc(C(=O)O)cc2)[nH]c2ccccc12` displayed a Ki of 343 nM.

Compound `CCCCCCN(CCCCCC)C(=O)C(=O)c1c(-c2ccsc2)[nH]c2ccccc12` yielded a Ki of 0.89 nM.

Take `CCCCN(CCCC)C(=O)C(=O)c1c(-c2ccc(C(=O)OC)cc2)[nH]c2ccccc12`: the affinity, expressed as Ki, was 2.7 nM.

As to `CCCCN(CCCC)C(=O)C(=O)c1c(-c2ccc(N)cc2)[nH]c2ccccc12`, the Ki amounted to 133 nM.

`CCCN(CCC)C(=O)C(=O)c1c(-c2ccc(C(=O)OC)cc2)[nH]c2ccccc12` came in with a Ki of 3.1 nM.

The compound `CCCN(CCC)C(=O)C(=O)c1c(-c2ccc(O)cc2)[nH]c2ccccc12` displayed a Ki of 16.1 nM.

For `CCCCCCN(CCCCCC)C(=O)C(=O)c1c(-c2ccc(C(=O)OC)cc2)[nH]c2ccccc12`, the Ki stood at 3.3 nM.

On to `CCCCN(CCCC)C(=O)C(=O)c1c(-c2ccc(OC)cc2)[nH]c2ccccc12`, for which the affinity, expressed as Ki, was 20.3 nM.

The compound `CCCN(CCC)C(=O)C(=O)c1c(-c2ccsc2)[nH]c2ccccc12` registered an inhibitory constant (Ki) of 1.2 nM.

As to `CCCCCCN(CCCCCC)C(=O)C(=O)c1c(-c2ccc(N)cc2)[nH]c2ccccc12`, the inhibitory constant (Ki) was 4.2 nM.

`CCCCN(CCCC)C(=O)C(=O)c1c(-c2ccc(-c3ccccc3)cc2)[nH]c2ccccc12` displayed a Ki of 5.5 nM.

Regarding `CCCN(CCC)C(=O)C(=O)c1c(-c2ccc(-c3ccccc3)cc2)[nH]c2ccccc12`, the inhibition constant (Ki) amounted to 0.53 nM.

In turn, `CCCN(CCC)C(=O)C(=O)c1c(-c2ccc(OC)cc2)[nH]c2ccccc12` showed an inhibition constant (Ki) of 5.8 nM.

Compound `CCCCN(CCCC)C(=O)C(=O)c1c(-c2ccc(O)cc2)[nH]c2ccccc12` had a Ki of 25.7 nM.

With `CCCCN(CCCC)C(=O)C(=O)c1c(-c2ccc(C(=O)O)cc2)[nH]c2ccccc12`, the Ki was determined as 406 nM.

On to `CCCCCN(C)C(=O)C(=O)c1c(-c2ccc3ccccc3c2)[nH]c2ccccc12`, for which the Ki was determined as 0.37 nM.

`CCCCCCN(CCCCCC)C(=O)C(=O)c1c(-c2ccc(OC)cc2)[nH]c2ccccc12` registered a Ki of 4 nM.

`CCCN(CCC)C(=O)C(=O)c1c(-c2ccc(N)cc2)[nH]c2ccccc12` registered an inhibitory constant (Ki) of 44.4 nM.

The compound `CCN(Cc1ccccc1)C(=O)C(=O)c1c(-c2ccc3ccccc3c2)[nH]c2ccccc12` registered a Ki of 0.51 nM.

Compound `CCCCN(C)C(=O)C(=O)c1c(-c2ccc3ccccc3c2)[nH]c2ccccc12` showed a Ki of 0.56 nM.

`CCCCCCN(CCCCCC)C(=O)C(=O)c1c(-c2ccc(C(=O)O)cc2)[nH]c2ccccc12` had an inhibitory constant (Ki) of 184 nM.

In turn, `CCCCN(CCCC)C(=O)C(=O)c1c(-c2ccc3ccccc3c2)[nH]c2ccccc12` displayed a Ki of 0.54 nM.

In turn, `CCCCN(CC)C(=O)C(=O)c1c(-c2ccc3ccccc3c2)[nH]c2ccccc12` returned a Ki of 0.51 nM.

As for `CCCCCCN(CCCCCC)C(=O)C(=O)c1c(-c2ccc(O)cc2)[nH]c2ccccc12`, the affinity, expressed as Ki, was 6.3 nM.

`CCCCCCN(CCCCCC)C(=O)C(=O)c1c(-c2ccc(-c3ccccc3)cc2)[nH]c2ccccc12` gave a Ki of 1.8 nM.

On to `CCCCCCN(CCCCCC)C(=O)C(=O)c1c(-c2ccc3ccccc3c2)[nH]c2ccccc12`, for which the Ki stood at 0.52 nM.

The species named for a further experiment is Rattus norvegicus. Kind of experiment: Inhibition of [3H]flumazenil binding to benzodiazepine receptor in rat cerebral cortex membranes at 10 uM incubated for 90 mins. It is filed as cell membranes. The following applies: Membrane. The method in brief: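 Crude rat cerebral cortex membrane fraction from differential centrifugation, washed to remove endogenous GABA. Incubated with 0.4 nM [3H]Ro15-1788 (flumazenil) for 90 min at 0 °C in 50 mM Tris-citrate, pH 7.4. Test compound at 10 μM; result given as percent inhibition of binding.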
`CCCCN(CCCC)C(=O)C(=O)c1c(-c2ccsc2)[nH]c2ccccc12` returned an inhibition of 0%.

In the case of `CCCN(CCC)C(=O)C(=O)c1c(-c2ccc3ccccc3c2)[nH]c2ccccc12`, the inhibition amounted to 0%.

Regarding `CCCN(CCC)C(=O)C(=O)c1c(-c2ccc(C(=O)O)cc2)[nH]c2ccccc12`, the inhibition was 0%.

Take `CCCCCCN(CCCCCC)C(=O)C(=O)c1c(-c2ccsc2)[nH]c2ccccc12`: the inhibition came to 0%.

`CCCCN(CCCC)C(=O)C(=O)c1c(-c2ccc(C(=O)OC)cc2)[nH]c2ccccc12`: the inhibition came to 0%.

In the case of `CCCCN(CCCC)C(=O)C(=O)c1c(-c2ccc(N)cc2)[nH]c2ccccc12`, the inhibition was determined as 0%.

`CCCN(CCC)C(=O)C(=O)c1c(-c2ccc(C(=O)OC)cc2)[nH]c2ccccc12` yielded an inhibition of 0%.

Compound `CCC(C)N(C)C(=O)c1cc2ccccc2c(-c2ccccc2Cl)n1` (configuration not stated) yielded an inhibition of 0%.

On to `CCCN(CCC)C(=O)C(=O)c1c(-c2ccc(O)cc2)[nH]c2ccccc12`, for which the inhibition is 0%.

`CCCCCCN(CCCCCC)C(=O)C(=O)c1c(-c2ccc(C(=O)OC)cc2)[nH]c2ccccc12` showed an inhibition of 0%.

The compound `CCCCN(CCCC)C(=O)C(=O)c1c(-c2ccc(OC)cc2)[nH]c2ccccc12` showed an inhibition of 0%.

`CCCN(CCC)C(=O)C(=O)c1c(-c2ccsc2)[nH]c2ccccc12` returned an inhibition of 0%.

As to `CCCCCCN(CCCCCC)C(=O)C(=O)c1c(-c2ccc(N)cc2)[nH]c2ccccc12`, the inhibition came to 0%.

`CCCCN(CCCC)C(=O)C(=O)c1c(-c2ccc(-c3ccccc3)cc2)[nH]c2ccccc12`: the inhibition came out at 0%.

Turning to `CCCN(CCC)C(=O)C(=O)c1c(-c2ccc(-c3ccccc3)cc2)[nH]c2ccccc12`, the inhibition came out at 0%.

For the compound `CCCN(CCC)C(=O)C(=O)c1c(-c2ccc(OC)cc2)[nH]c2ccccc12`, the inhibition was 0%.

Compound `CCCCN(CCCC)C(=O)C(=O)c1c(-c2ccc(O)cc2)[nH]c2ccccc12` registered an inhibition of 0%.

`CN1C(=O)CN=C(c2ccc(Cl)cc2)c2cc(Cl)ccc21` returned an inhibition of 0%.

In the case of `CCCCN(CCCC)C(=O)C(=O)c1c(-c2ccc(C(=O)O)cc2)[nH]c2ccccc12`, the inhibition was determined as 0%.

The compound `CCCCCN(C)C(=O)C(=O)c1c(-c2ccc3ccccc3c2)[nH]c2ccccc12` came in with an inhibition of 0%.

With `CCCCCCN(CCCCCC)C(=O)C(=O)c1c(-c2ccc(OC)cc2)[nH]c2ccccc12`, the inhibition stood at 0%.

`CCCN(CCC)C(=O)C(=O)c1c(-c2ccc(N)cc2)[nH]c2ccccc12` registered an inhibition of 0%.

On to `CCN(Cc1ccccc1)C(=O)C(=O)c1c(-c2ccc3ccccc3c2)[nH]c2ccccc12`, for which the inhibition was 0%.

In turn, `CCCCN(C)C(=O)C(=O)c1c(-c2ccc3ccccc3c2)[nH]c2ccccc12` came in with an inhibition of 0%.

`CCCCCCN(CCCCCC)C(=O)C(=O)c1c(-c2ccc(C(=O)O)cc2)[nH]c2ccccc12`: the inhibition was determined as 0%.

Regarding `CCCCN(CCCC)C(=O)C(=O)c1c(-c2ccc3ccccc3c2)[nH]c2ccccc12`, the inhibition is 0%.

Regarding `CCCCN(CC)C(=O)C(=O)c1c(-c2ccc3ccccc3c2)[nH]c2ccccc12`, the inhibition turned out to be 0%.

As to `CCCCCCN(CCCCCC)C(=O)C(=O)c1c(-c2ccc(O)cc2)[nH]c2ccccc12`, the inhibition turned out to be 0%.

Compound `CCCCCCN(CCCCCC)C(=O)C(=O)c1c(-c2ccc(-c3ccccc3)cc2)[nH]c2ccccc12` had an inhibition of 0%.

As for `CCCCCCN(CCCCCC)C(=O)C(=O)c1c(-c2ccc3ccccc3c2)[nH]c2ccccc12`, the inhibition is 0%.
